Results reported in ChEMBL document CHEMBL1156416, “Influence of high mutation rates on the mechanisms and dynamics of in vitro and in vivo resistance development to single or combined antipseudomonal agents” (Antimicrob Agents Chemother, 2007).
≈ marks a conversion by molar mass, not a printed value. Calls of active or inactive are those of the source. The calls are words filed in the database; no cut-off is given here.

What was measured:
[1] = tested on: Pseudomonas aeruginosa; experiment: Antibacterial activity against Pseudomonas aeruginosa PAO1 by Etest; type: functional
Method in brief: (§1)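 Etest strips were applied on Mueller-Hinton agar following the manufacturer's recommendations. For PAOΔmutS, the MIC read was that of the main population, ignoring resistant colonies growing within the inhibition ellipse.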

[2] = tested on: Pseudomonas aeruginosa; experiment: Antibacterial activity against Pseudomonas aeruginosa PAOdeltamutS by Etest; type: functional; method in brief: as §1
[3] = fAUC (0 to 24 hrs)/MIC ratio in Pseudomonas aeruginosa PAOdeltamutS infected C57BL/6J mouse at 70 mg/kg, ip administered every 3 hrs; type: functional; settings: route intraperitoneal
[4] = tested on: Pseudomonas aeruginosa; experiment: Antibacterial activity against Pseudomonas aeruginosa PAO1 infected in C57BL/6J mouse assessed as lung bacterial count at 70 mg/kg, ip administered every 3 hrs; type: functional, organism-based; design: dose 70 mg/kg
Method in brief: (§2)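 Female C57BL/6J mice (20–25 g) were anesthetized with ketamine/xylazine ip. They were inoculated transtracheally with about 2 × 10⁴ cells embedded in agarose beads. Ceftazidime 70 mg/kg every 3 h (or sterile water placebo) started 24 h after inoculation and ran for 3 days, 30 mice per group in two experiments. Lungs were taken 24 h after treatment ended, homogenized in saline, diluted 1/10 serially and plated on MHA; median counts were reported.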

[5] = tested on: Pseudomonas aeruginosa; experiment: Antibacterial activity against Pseudomonas aeruginosa PAOdeltamutS infected in C57BL/6J mouse assessed as mortality at 70 mg/kg, ip administered every 3 hrs; type: functional; settings: route intraperitoneal
Method in brief: (§3)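 Female C57BL/6J mice (20–25 g) were infected transtracheally under ketamine/xylazine with about 2 × 10⁴ agarose-bead-embedded cells. Beginning 24 h later, they received ceftazidime 70 mg/kg every 3 h or a sterile water placebo for 3 days. There were 30 mice per group from two independent experiments of 15. Mortality was recorded as the percentage of animals per group.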

[6] = tested on: Pseudomonas aeruginosa; experiment: f%T>MIC in Pseudomonas aeruginosa PAO1 infected C57BL/6J mouse at 70 mg/kg, ip administered every 3 hrs; type: functional; settings: route intraperitoneal
[7] = tested on: Pseudomonas aeruginosa; experiment: Antibacterial activity against Pseudomonas aeruginosa PAOdeltamutS infected in C57BL/6J mouse assessed as lung bacterial count at 70 mg/kg, ip administered every 3 hrs; type: functional, organism-based; design: dose 70 mg/kg; method in brief: as §2
[8] = Half life of free unbound fraction in Pseudomonas aeruginosa PAO1 infected C57BL/6J mouse at 70 mg/kg, ip administered every 3 hrs; type: ADME, organism-based; design: dose 70 mg/kg, route intraperitoneal; settings: in vivo, read-out: t1/2 unbound fraction (converted)
[9] = fAUC (0 to 24 hrs)/MIC ratio in Pseudomonas aeruginosa PAO1 infected C57BL/6J mouse at 70 mg/kg, ip administered every 3 hrs; type: functional; settings: route intraperitoneal
[10] = tested on: Mus musculus; experiment: fCmax in Pseudomonas aeruginosa PAO1 infected C57BL/6J mouse at 70 mg/kg, ip administered every 3 hrs; type: ADME, organism-based; design: dose 70 mg/kg, route intraperitoneal; settings: in vivo
[11] = tested on: Mus musculus; experiment: fAUC (0 to 24 hrs) in Pseudomonas aeruginosa PAO1 infected C57BL/6J mouse at 70 mg/kg, ip administered every 3 hrs; type: ADME, organism-based; design: dose 70 mg/kg, route intraperitoneal; settings: in vivo
[12] = fCmax/MIC ratio in Pseudomonas aeruginosa PAOdeltamutS infected C57BL/6J mouse at 70 mg/kg, ip administered every 3 hrs; type: functional; settings: route intraperitoneal
[13] = fCmax/MIC ratio in Pseudomonas aeruginosa PAO1 infected C57BL/6J mouse at 70 mg/kg, ip administered every 3 hrs; type: functional; settings: route intraperitoneal
[14] = tested on: Pseudomonas aeruginosa; experiment: Antibacterial activity against Pseudomonas aeruginosa PAO1 infected in C57BL/6J mouse assessed as mortality at 70 mg/kg, ip administered every 3 hrs; type: functional; settings: route intraperitoneal; method in brief: as §3
[15] = tested on: Pseudomonas aeruginosa; experiment: Antibacterial activity against Pseudomonas aeruginosa PAOdeltamutS infected in C57BL/6J mouse assessed as mortality at 20 mg/kg, ip administered every 6 hrs; type: functional; settings: route intraperitoneal
[16] = tested on: Pseudomonas aeruginosa; experiment: Antibacterial activity against Pseudomonas aeruginosa PAO1 infected in C57BL/6J mouse assessed as mortality at 20 mg/kg, ip administered every 6 hrs; type: functional; settings: route intraperitoneal
[17] = tested on: Pseudomonas aeruginosa; experiment: Antibacterial activity against Pseudomonas aeruginosa PAO1 infected in C57BL/6J mouse assessed as mortality at 10 mg/kg, ip administered every 6 hrs; type: functional; settings: route intraperitoneal
[18] = tested on: Pseudomonas aeruginosa; experiment: Antibacterial activity against Pseudomonas aeruginosa PAO1 infected in C57BL/6J mouse assessed as lung bacterial count at 10 mg/kg, ip administered every 6 hrs; type: functional, organism-based; design: dose 10 mg/kg
[19] = tested on: Mus musculus; experiment: fCmax in Pseudomonas aeruginosa PAO1 infected C57BL/6J mouse at 10 mg/kg, ip administered every 6 hrs; type: ADME, organism-based; design: dose 10 mg/kg, route intraperitoneal; settings: in vivo
[20] = tested on: Mus musculus; experiment: fAUC (0 to 24 hrs) in Pseudomonas aeruginosa PAO1 infected C57BL/6J mouse at 10 mg/kg, ip administered every 6 hrs; type: ADME, organism-based; design: dose 10 mg/kg, route intraperitoneal; settings: in vivo
[21] = fCmax/MIC ratio in Pseudomonas aeruginosa PAOdeltamutS infected C57BL/6J mouse at 10 mg/kg, ip administered every 6 hrs; type: functional; settings: route intraperitoneal
[22] = Half life of free unbound fraction in Pseudomonas aeruginosa PAO1 infected C57BL/6J mouse at 10 mg/kg, ip administered every 6 hrs; type: ADME, organism-based; design: dose 10 mg/kg, route intraperitoneal; settings: in vivo, read-out: t1/2 unbound fraction (converted)
[23] = tested on: Pseudomonas aeruginosa; experiment: Antibacterial activity against Pseudomonas aeruginosa PAOdeltamutS infected in C57BL/6J mouse assessed as mortality at 10 mg/kg, ip administered every 6 hrs; type: functional; settings: route intraperitoneal
[24] = fAUC (0 to 24 hrs)/MIC ratio in Pseudomonas aeruginosa PAO1 infected C57BL/6J mouse at 10 mg/kg, ip administered every 6 hrs; type: functional; settings: route intraperitoneal
[25] = fAUC (0 to 24 hrs)/MIC ratio in Pseudomonas aeruginosa PAOdeltamutS infected C57BL/6J mouse at 10 mg/kg, ip administered every 6 hrs; type: functional; settings: route intraperitoneal
[26] = tested on: Pseudomonas aeruginosa; experiment: Antibacterial activity against Pseudomonas aeruginosa PAOdeltamutS infected in C57BL/6J mouse assessed as lung bacterial count at 10 mg/kg, ip administered every 6 hrs; type: functional, organism-based; design: dose 10 mg/kg
[27] = fCmax/MIC ratio in Pseudomonas aeruginosa PAO1 infected C57BL/6J mouse at 10 mg/kg, ip administered every 6 hrs; type: functional; settings: route intraperitoneal

## O=C(N[C@H](CO)[C@H](O)c1ccc([N+](=O)[O-])cc1)C(Cl)Cl [CHLORAMPHENICOL]
[1]
  MIC: 32 µg/mL (≈ 99 µM)
[2]
  MIC: 32 µg/mL (≈ 99 µM)

## CC(C)(O/N=C(\C(=O)N[C@@H]1C(=O)N2C(C(=O)[O-])=C(C[n+]3ccccc3)CS[C@H]12)c1csc(N)n1)C(=O)O [CEFTAZIDIME]
[3]
  fAUC/MIC: 594
[4]
  Activity: Active
[5]
  mortality at 70 mg/kg: 43.3%
[6]
  f %t > MIC: 54%
[7]
  Activity: Active
[1]
  MIC: 1 µg/mL (≈ 1.83 µM)
[8]
  half-life: 24 min
[9]
  fAUC/MIC: 594
[10]
  fc max: 183.1 mg/L
[11]
  fAUC: 593.6 µg·h/mL
[12]
  fc max: 183
[2]
  MIC: 1 µg/mL (≈ 1.83 µM)
[13]
  fc max: 183
[14]
  mortality at 70 mg/kg: 56.7%

## C[C@H]1[C@H](NC(=O)/C(=N\OC(C)(C)C(=O)O)c2csc(N)n2)C(=O)N1S(=O)(=O)O [AZTREONAM]
[1]
  MIC: 1.5 µg/mL (≈ 3.44 µM)
[2]
  MIC: 1.5 µg/mL (≈ 3.44 µM)

## C[C@@H](O)[C@H]1C(=O)N2C(C(=O)O)=C(SCCNC=N)C[C@H]12 [IMIPENEM ANHYDROUS]
[1]
  MIC: 1.5 µg/mL (≈ 5.01 µM)
[2]
  MIC: 1.5 µg/mL (≈ 5.01 µM)

## O=C(O)c1cn(C2CC2)c2cc(N3CCNCC3)c(F)cc2c1=O [CIPROFLOXACIN]
[15]
  mortality at 20 mg/kg: 26.7%
[16]
  mortality at 20 mg/kg: 26.7%
[2]
  MIC: 0.12 µg/mL (≈ 0.362 µM)

## NC[C@H]1O[C@H](O[C@H]2[C@H](O)[C@@H](O[C@H]3O[C@H](CO)[C@@H](O)[C@H](N)[C@H]3O)[C@H](N)C[C@@H]2N)[C@H](N)C[C@@H]1O [TOBRAMYCIN]
[17]
  mortality at 10 mg/kg: 66.7%
[18]
  f %t > MIC: Active
[19]
  fc max: 19.07 mg/L
[20]
  fAUC: 42.96 µg·h/mL
[21]
  fc max/MIC: 19
[22]
  half-life: 33 min
[1]
  MIC: 1 µg/mL (≈ 2.14 µM)
[23]
  mortality at 10 mg/kg: 60%
[24]
  fAUC/MIC: 43
[25]
  fAUC/MIC: 43
[26]
  f %t > MIC: Active
[27]
  fc max/MIC: 19
[2]
  MIC: 1 µg/mL (≈ 2.14 µM)

## CO/N=C(\C(=O)N[C@@H]1C(=O)N2C(C(=O)[O-])=C(C[N+]3(C)CCCC3)CS[C@H]12)c1csc(N)n1
[1]
  MIC: 1 µg/mL (≈ 2.08 µM)
[2]
  MIC: 1 µg/mL (≈ 2.08 µM)

## C[C@@H](O)[C@H]1C(=O)N2C(C(=O)O)=C(S[C@@H]3CN[C@H](C(=O)N(C)C)C3)[C@H](C)[C@H]12 [MEROPENEM]
[1]
  MIC: 0.5 µg/mL (≈ 1.3 µM)
[2]
  MIC: 0.75 µg/mL (≈ 1.96 µM)

## CN(C)[C@@H]1C(O)=C(C(N)=O)C(=O)[C@@]2(O)C(O)=C3C(=O)c4c(O)cccc4[C@@](C)(O)[C@H]3C[C@@H]12 [TETRACYCLINE]
[1]
  MIC: 24 µg/mL (≈ 54 µM)
[2]
  MIC: 24 µg/mL (≈ 54 µM)
